VIM-2 inhibitor – blocks Pseudomonas aeruginosa VIM-2 metallo-beta-lactamase; AID 1527; actives 0.89% (n = 290,000); inhibition, % at 5.6 µM; purified VIM-2, nitrocefin hydrolysis, epi-absorbance fluorescence;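 active means inhibition above the mean of all tested compounds plus 3 SD, cutoff set per screening run, cut at about 7.5% in these data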;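 further: red hydrolysis product quenches plate fluorescence so inhibitors raise well fluorescence; 0% = enzyme with DMSO and 100% = DMSO without enzyme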
IMP-1 inh-1 – inhibitors of Pseudomonas aeruginosa IMP-1 metallo-beta-lactamase | actives 0.45% (n = 290,000) | purified IMP-1, nitrocefin hydrolysis, epi-absorbance fluorescence | inhibition, % at 5.6 µM;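 active means inhibition above the mean plus 3 SD of all compounds in the same screening run, cut at about 4.5% in these data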;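 further: 0% = IMP-1 with DMSO and 100% = DMSO wells lacking enzyme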
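System: purified IMP-1 / Input: IMP-1 dispensed at 0.2 nM / Medium: 50 mM HEPES pH 7.1, 50 µM ZnSO4, 0.05% Brij 35 / Timing: 15 min enzyme–compound preincubation, then 25 min nitrocefin reaction, 25 °C / Technique: plate fluorescence quenching by hydrolysis product, ex 480/em 530 nm / Repeats: singlicate testing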
CTSL1 counter-1 – cathepsin L1 inhibition, PFM18AAP counter-screen | actives 0.49% (n = 300,000) | recombinant F. hepatica cathepsin L1, Z-Leu-Arg-MCA fluorescence | inhibition, % at 5.96 µM | AID 1906;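 active means inhibition above the mean of all tested compounds plus 3 SD, set per screening campaign, cut at about 17% in these data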;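 further: 0% = plate median of test compound wells and 100% = 1 µM Z-Phe-Ala-diazomethylketone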
PfM18AAP inh-1 – PfM18AAP enzyme inhibition; actives 1.2% (n = 290,000); AID 1822; recombinant PfM18AAP, H-Glu-NHMec fluorogenic cleavage; inhibition, % at 7.35 µM;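 active means inhibition above the campaign mean inhibition over all tested compounds plus 3 SD, cut at about 28% in these data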;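 further: 0% = plate median of test compound wells and 100% = 2 mM ZnCl2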
IMP-1 inh-2 – blocks IMP-1 metallo-beta-lactamase in VIM-2 selectivity screen. purified IMP-1, nitrocefin hydrolysis, epi-absorbance fluorescence. shares compounds with VIM-2 inhibitor. inhibition, % at 5.6 µM. 1,300 tested, under 10 active; call rule not given here;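 further: 0% = enzyme with vehicle and 100% = vehicle without enzyme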
VIM-2 FRET ctr – VIM-2 FRET inhibition, artifact counter-screen. shares compounds with VIM-2 inhibitor. purified VIM-2, CCF2 FRET substrate hydrolysis. inhibition, % at 5.6 µM. actives 23% (n = 1,300);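 active means inhibition above the mean of all tested compounds plus 3 SD, cut at about 19% in these data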;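 further: 0% = VIM-2 plus DMSO and 100% = no enzyme wells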
TEM-1 counter – blocks E. coli TEM-1 beta-lactamase in VIM-2 selectivity screen | shares compounds with VIM-2 inhibitor | Purified TEM-1, nitrocefin hydrolysis, epi-absorbance fluorescence | inhibition, % at 5.6 µM | actives 3% (n = 1,300) | AID 1866;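 active means inhibition above that campaign's mean inhibition plus 3 SD, cut at about 0.46% in these data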;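 further: 0% = TEM-1 with DMSO and 100% = TEM-1 with 100 µM potassium clavulanate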
Target sequence (P62593 whole entry, looked up): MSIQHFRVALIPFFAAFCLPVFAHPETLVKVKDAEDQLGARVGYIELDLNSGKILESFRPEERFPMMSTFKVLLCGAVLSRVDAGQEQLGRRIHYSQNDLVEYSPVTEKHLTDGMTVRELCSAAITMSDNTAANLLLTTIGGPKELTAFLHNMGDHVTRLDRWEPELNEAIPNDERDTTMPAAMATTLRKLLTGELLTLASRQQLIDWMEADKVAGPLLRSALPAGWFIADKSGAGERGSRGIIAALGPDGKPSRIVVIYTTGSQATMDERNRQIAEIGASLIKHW
VIM-2 inh conf – confirmation of P. aeruginosa VIM-2 metallo-beta-lactamase inhibitors. shares compounds with VIM-2 inhibitor. inhibition, % at 5.6 µM. AID 2187. purified VIM-2, nitrocefin hydrolysis, epi-absorbance. actives 96% (n = 1,300);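 active means inhibition of the VIM-2 beta-lactamase enzyme above about 11% from the earlier first-round screen, limit read from the data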;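 further: 0% = VIM-2 with DMSO and 100% = buffer wells without enzyme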
PfM18AAP inh-2 – PfM18AAP inhibition, confirmation; shares compounds with PfM18AAP inh-1; recombinant PfM18AAP, H-Glu-NHMec fluorogenic cleavage; inhibition, % at 7.35 µM; actives 28% (n = 2,400); AID 2170;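 active means mean inhibition over replicate wells above the hit cutoff set for the earlier primary screen, cut at about 29% in these data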;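 further: 0% = median of test compound wells and 100% = 2 mM ZnCl2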
CTSL1 counter-2 – counter-screen for PFM18AAP inhibitors: confirmation of human cathepsin L inhibitors | shares compounds with PfM18AAP inh-1 | purified cathepsin L1, Z-Leu-Arg-MCA fluorescence | inhibition, % at 5.96 µM | 2,400 tested, under 10 active;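 active means average inhibition across replicates above the hit cutoff set in the earlier primary screen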;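 further: 0% = median of test compound wells and 100% = Z-Phe-Ala-diazomethylketone 1 µM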
Target sequence (P07711 whole entry, looked up): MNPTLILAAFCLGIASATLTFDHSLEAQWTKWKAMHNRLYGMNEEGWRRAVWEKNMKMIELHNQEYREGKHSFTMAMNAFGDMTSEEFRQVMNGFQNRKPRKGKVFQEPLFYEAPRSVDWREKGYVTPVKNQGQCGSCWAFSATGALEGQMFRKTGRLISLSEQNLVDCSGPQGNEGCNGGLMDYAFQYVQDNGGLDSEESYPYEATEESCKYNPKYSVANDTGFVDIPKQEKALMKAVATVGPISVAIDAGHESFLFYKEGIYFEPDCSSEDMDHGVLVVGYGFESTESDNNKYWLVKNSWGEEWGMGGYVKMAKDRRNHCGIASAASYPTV
Starred values were filed as active, the others as inactive; . = no result given. Most compounds without a hit are left out; they make up all but 2.7% or so of the library.

SMILES	VIM-2 inhibitor	IMP-1 inh-1	CTSL1 counter-1	PfM18AAP inh-1	IMP-1 inh-2	VIM-2 FRET ctr	TEM-1 counter	VIM-2 inh conf	others
CC(C)(Cc1ccccc1)/[N+]([O-])=C\c1ccc(C(F)(F)F)cc1	.	.	0	.	.	.	.	.
CN(C)S(=O)(=O)c1cccc(NC(=S)N/N=C/c2ccco2)c1	1	-3	5	13	.	.	.	.
Cc1ccc(S(=O)(=O)N2CCOCC2)s1	0	-1	2	2	.	.	.	.
CCN1CCN(c2cc(N3CCN(C(=O)c4ccco4)CC3)c3c4c(onc24)-c2ccccc2C3=O)CC1	23*	1	-3	22	-2	-13	-10	21*
CC(C)Cn1c(-c2ccccc2F)n[nH]c1=S	19*	1	-4	32*	-2	30*	-7	21*	PfM18AAP inh-2=1;CTSL1 counter-2=-1
Clc1ccc(C2=C3CCCCn4c(-c5ccccc5)c[n+](c43)C2)cc1	18*	-4	0	7	-5	-2	-8	5
Cc1cc(OCC(=O)NCCN2CCOCC2)c2c(C)c(C)c(=O)oc2c1	19*	-2	0	0	-2	-1	-5	29*
Nc1nccc(-c2ccc(-n3cnc4ccccc43)cc2)n1	18*	-4	5	-4	-4	-6	-6	39*
CCCOc1cc(C)c(S(=O)(=O)NC2CC(C)(C)NC(C)(C)C2)cc1C	-1	-2	0	0	.	.	.	.
CCOC(=O)c1cc2c(=O)n3cccc(C)c3nc2n(CC(C)C)c1=NC(=O)c1ccco1	5	-1	6	18	.	.	.	.
COc1cc(/C(C)=N/NC(=S)NC(C)C)cc(OC)c1OC	-3	-3	2	-3	.	.	.	.
CC(=O)c1ccccc1NS(=O)(=O)c1cccc2nonc12	-3	-1	-6	-3	.	.	.	.
Cc1ccn2c(=O)nc(SCC(=O)N3CCC(Cc4ccccc4)CC3)nc2c1	.	.	-2	.	.	.	.	.
S=c1[nH]nc(C2CC2)n1Cc1ccccc1	47*	-4	1	15	-3	75*	-7	61*
CC1CC(C)CN(CCCNC(=O)C2CCN(c3ncnc4c3sc3cccc(F)c34)CC2)C1 (configuration not stated)	25*	-1	2	-2	0	3	-6	36*
CCOC(=O)Cc1nnc(NC(=O)CSc2nnc3c4ccccc4n(C)c3n2)s1	17*	-3	0	15	-2	-1	-11	38*
Cc1nc(Nc2ccncc2)c2oc3ccccc3c2n1	45*	0	-1	-1	-3	-2	-6	57*
COc1ccc(OC)c(CNC(=O)C2CCC(=O)N2C(C)C)c1 (configuration not stated)	-3	-2	-2	0	.	.	.	.
Cc1cc([N+](=O)[O-])c(C)cc1-c1ccc(/C=N/NC(=O)Cn2nnnc2N)o1	33*	-4	1	5	-3	-11	-3	42*
Cc1cc(OCC(=O)NCc2ccncc2)c2c(C)c(C)c(=O)oc2c1	44*	0	0	-1	-3	0	-9	55*
Cc1oc2cc3oc(=O)c(CCC(=O)NCCCn4ccnc4)c(C)c3cc2c1C	4	-6	-2	7	.	.	.	.
O=C(NCC1CCCO1)/C(=C\c1ccccc1F)NC(=O)c1ccccc1 (configuration not stated)	0	-2	-2	-1	.	.	.	.
CC(C(=O)NN)n1nnc(N2CCOCC2)n1 (configuration not stated)	-5	-2	-1	1	.	.	.	.
COc1ccc(C2c3[nH]c4ccccc4c3CCN2C(=O)Cc2nonc2C)c(F)c1 (configuration not stated)	0	-2	0	-2	.	.	.	.
O=c1c2ccccc2nnn1Cc1nnc(-c2ccccc2Br)o1	17*	-2	0	2	-2	21*	-3	13*
SMILES	VIM-2 inhibitor	IMP-1 inh-1	CTSL1 counter-1	PfM18AAP inh-1	IMP-1 inh-2	VIM-2 FRET ctr	TEM-1 counter	VIM-2 inh conf	others
COC(=O)CN(c1nc(C)c(Br)c(OC)n1)S(=O)(=O)c1ccccc1	-4	-3	2	-1	.	.	.	.
COC(=O)Cc1cc(=O)oc2cc(O)ccc12	-4	-3	4	5	.	.	.	.
Cc1n[nH]c(C)c1CCCCOc1ccc([N+](=O)[O-])cc1	20*	-2	-2	-2	-3	47*	-7	30*
Cc1cc(NCCCn2ccnc2)n2nc(C)c(-c3ccccc3)c2n1	68*	-3	3	0	-4	-15	-7	79*
Cc1c(NC(=O)Nc2ccc(C(C)(C)C)cc2)c(=O)n(-c2ccccc2)n1C	0	-1	-2	-3	.	.	.	.
CSc1nc(NCCCN(C)C)c2c3c(sc2n1)CN(C)CC3	25*	-3	.	29*	-2	1	-5	37*
NC(=O)N=Nc1c2[nH]c3ccccc3nc-2c2ccccc12	21*	-3	2	1	0	-3	-3	38*
C=CCn1c2ccccc2c2nn(C)c(=S)nc21	14*	-1	5	-12	-4	0	-8	17*
CN(C)CCNC(=O)c1ccc(-c2nn(C)c(=O)c3ccccc23)cc1	32*	-3	-1	-2	-3	-1	-5	50*
COc1ccc(C(=O)NCCCN2CCOCC2)cc1OC	-3	-2	3	5	.	.	.	.
O=C(COc1ccc2c3c(c(=O)oc2c1)CCC3)NCc1ccncc1	29*	-2	1	6	-3	-3	-4	39*
CC(Oc1ccc2c(c1)oc(=O)c1ccccc12)C(=O)NCCN1CCOCC1 (configuration not stated)	14*	3	1	0	-3	-1	-7	23*
S=c1cnc2ccccc2[nH]1	-1	-1	-3	24	.	.	.	.
CC1CC1C(=O)N(C)CC(=O)Nc1cccc(F)c1 (configuration not stated)	.	.	-2	.	.	.	.	.
Cc1cc(=O)oc2cc(OC(C)C(=O)NCCCn3ccnc3)ccc12 (configuration not stated)	5	-2	-2	5	.	.	.	.
CC(C)CC(=O)NC1(C(F)(F)F)C(=O)N(CC(C)C)C2=C1C(=O)CC(C)(C)C2 (configuration not stated)	-1	-3	-2	-10	.	.	.	.
C=CCNC(=O)c1cc2c(=O)n3cccc(C)c3nc2s1	19*	-3	4	4	-2	-1	-4	26*

Bioassay records as filed in PubChem BioAssay.
